In ChEMBL document CHEMBL1122906, “Improved antagonists of luteinizing hormone-releasing hormone modified in position 7” (1985) one finds Activity data, which are given here for 19 compounds.

Square brackets hold non-standard residues; d marks the D form. Peptide text beside a SMILES is read from it. dPhe(4-Cl) = N[C@H](Cc1ccc(Cl)cc1)C(=O)O; d2Nal = N[C@H](Cc1ccc2ccccc2c1)C(=O)O

Assay type in all cases: functional
The species entered for test [1] is Rattus norvegicus. Nature of the test: Percent anti-ovulatory activity in Sprague-Dawley rats against percent of 10 rats that did not ovulate at dose 3 ug. An outline of the steps:
(§1)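 Antiovulatory activity was tested in Sprague-Dawley rats using the standard rat antiovulatory assay. Analogues were given in a 40% propylene glycol-saline vehicle at the stated microgram dose. The value is the percentage of the (n) rats in each group in which ovulation was blocked.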

The species named for test [2] is Rattus norvegicus. Nature of the test: Percent anti-ovulatory activity in Sprague-Dawley rats against percent of 11 rats that did not ovulate at dose 1 microg. An outline of the steps: as §1
For test [3], the species on record is Rattus norvegicus. Nature of the test: Percent anti-ovulatory activity in Sprague-Dawley rats against percent of 12 rats that did not ovulate at dose 3 microg. An outline of the steps:
as §1

For test [4], the species on record is Rattus norvegicus. Nature of the test: Percent anti-ovulatory activity in Sprague-Dawley rats against percent of 9 rats that did not ovulate at dose 1 microg. An outline of the steps:
as §1

The species named for test [5] is Rattus norvegicus. Nature of the test: Percent anti-ovulatory activity in Sprague-Dawley rats against percent of 10 rats that did not ovulate at dose 1 ug. An outline of the steps:
as §1

Test [6] is filed under the species Rattus norvegicus. Nature of the test: Percent anti-ovulatory activity in Sprague-Dawley rats against percent of 8 rats that did not ovulate at dose 3 microg. An outline of the steps: as §1
For test [7], the species on record is Rattus norvegicus. Nature of the test: Percent anti-ovulatory activity in Sprague-Dawley rats against percent of 11 rats that did not ovulate at dose 3 microg. Summed up:
as §1

For test [8], the species on record is Rattus norvegicus. Nature of the test: Percent anti-ovulatory activity in Sprague-Dawley rats against percent of 5 rats that did not ovulate at dose 1 microg. Summed up: as §1
The species named for test [9] is Rattus norvegicus. Nature of the test: Percent anti-ovulatory activity in Sprague-Dawley rats against percent of 13 rats that did not ovulate at dose 7.5 microg. Summed up:
as §1

The species named for test [10] is Rattus norvegicus. Nature of the test: Percent anti-ovulatory activity in Sprague-Dawley rats against percent of 13 rats that did not ovulate at dose 1 ug. Summed up:
as §1

The species named for test [11] is Rattus norvegicus. Nature of the test: Percent anti-ovulatory activity in Sprague-Dawley rats against percent of 9 rats that did not ovulate at dose 3 microg. An outline of the steps:
as §1

The species entered for test [12] is Rattus norvegicus. Nature of the test: Percent anti-ovulatory activity in Sprague-Dawley rats against percent of 8 rats that did not ovulate at dose 1 microg. Summed up: as §1
For test [13], the species on record is Rattus norvegicus. Nature of the test: Percent anti-ovulatory activity in Sprague-Dawley rats against percent of 10 rats that did not ovulate at dose 1 microg. Summed up:
as §1

Test [14] is filed under the species Rattus norvegicus. Nature of the test: Percent anti-ovulatory activity in Sprague-Dawley rats against percent of 11 rats that did not ovulate at dose 0.5 ug. An outline of the steps:
as §1

For test [15], the species on record is Rattus norvegicus. Nature of the test: Percent anti-ovulatory activity in Sprague-Dawley rats against percent of 10 rats that did not ovulate at dose 0.5 microg. An outline of the steps:
as §1

Test [16] is filed under the species Rattus norvegicus. Nature of the test: Percent anti-ovulatory activity in Sprague-Dawley rats against percent of 10 rats that did not ovulate at dose 50 microg. Summed up: as §1
The species named for test [17] is Rattus norvegicus. Nature of the test: Percent anti-ovulatory activity in Sprague-Dawley rats against percent of 10 rats that did not ovulate at dose 3 microg. An outline of the steps: as §1
The species named for test [18] is Rattus norvegicus. Nature of the test: Percent anti-ovulatory activity in Sprague-Dawley rats against percent of 13 rats that did not ovulate at dose 0.5 microg. An outline of the steps: as §1
The species entered for test [19] is Rattus norvegicus. Nature of the test: Percent anti-ovulatory activity in Sprague-Dawley rats against percent of 7 rats that did not ovulate at dose 3 microg. Summed up: as §1
The species named for test [20] is Rattus norvegicus. Nature of the test: Percent anti-ovulatory activity in Sprague-Dawley rats against percent of 8 rats that did not ovulate at dose 50 microg. An outline of the steps:
as §1

Consider `CC(=O)N[C@H](Cc1ccc2ccccc2c1)C(=O)N[C@H](Cc1ccc(Cl)cc1)C(=O)N[C@H](Cc1c[nH]c2ccccc12)C(=O)N[C@@H](CO)C(=O)N[C@@H](Cc1ccc(O)cc1)C(=O)N[C@H](CCCN=C(N)N)C(=O)N[C@H](C(=O)N[C@@H](CCCN=C(N)N)C(=O)N1CCC[C@H]1C(=O)N[C@H](C)C(N)=O)[C@@H](C)O`, for which the Activity in test [1] was found to be 20%.

In the case of `CC(=O)N[C@H](Cc1ccc2ccccc2c1)C(=O)N[C@H](Cc1ccc(Cl)cc1)C(=O)N[C@H](Cc1c[nH]c2ccccc12)C(=O)N[C@@H](CO)C(=O)N[C@@H](Cc1ccc(O)cc1)C(=O)N[C@H](CCCN=C(N)N)C(=O)N[C@@H](Cc1ccc(Cl)cc1)C(=O)N[C@@H](CCCN=C(N)N)C(=O)N1CCC[C@H]1C(=O)N[C@H](C)C(N)=O`, the Activity stood at 9% in [2] and 100% in test [3].

Compound `CC(=O)N[C@H](Cc1ccc2ccccc2c1)C(=O)N[C@H](Cc1ccc(Cl)cc1)C(=O)N[C@H](Cc1c[nH]c2ccccc12)C(=O)N[C@@H](CO)C(=O)N[C@@H](Cc1ccc(O)cc1)C(=O)N[C@H](CCCN=C(N)N)C(=O)N[C@@H](Cc1ccc(C)cc1)C(=O)N[C@@H](CCCN=C(N)N)C(=O)N1CCC[C@H]1C(=O)N[C@H](C)C(N)=O` returned an Activity in [4] of 22%.

As to `CC(=O)N[C@H](Cc1ccc2ccccc2c1)C(=O)N[C@H](Cc1ccc(Cl)cc1)C(=O)N[C@H](Cc1c[nH]c2ccccc12)C(=O)N[C@@H](CO)C(=O)N[C@@H](Cc1ccc(O)cc1)C(=O)N[C@H](CCCN=C(N)N)C(=O)N[C@@H](Cc1ccc(F)cc1)C(=O)N[C@@H](CCCN=C(N)N)C(=O)N1CCC[C@H]1C(=O)N[C@H](C)C(N)=O`, the Activity in test [5] is 0%; in [6] it was 75%.

In the case of `CC(=O)N[C@H](Cc1ccc2ccccc2c1)C(=O)N[C@H](Cc1ccc(Cl)cc1)C(=O)N[C@H](Cc1c[nH]c2ccccc12)C(=O)N[C@@H](CO)C(=O)N[C@@H](Cc1ccc(O)cc1)C(=O)N[C@H](CCCN=C(N)N)C(=O)N[C@@H](Cc1c(F)c(F)c(F)c(F)c1F)C(=O)N[C@@H](CCCN=C(N)N)C(=O)N1CCC[C@H]1C(=O)N[C@H](C)C(N)=O`, the Activity is 100% in [7] and 20% in [8].

Take `CC(=O)N[C@H](Cc1ccc2ccccc2c1)C(=O)N[C@H](Cc1ccc(Cl)cc1)C(=O)N[C@H](Cc1c[nH]c2ccccc12)C(=O)N[C@@H](CO)C(=O)N[C@@H](Cc1ccc(O)cc1)C(=O)N[C@H](CCCN=C(N)N)C(=O)N[C@@H](CCCCN)C(=O)N[C@@H](CCCN=C(N)N)C(=O)N1CCC[C@H]1C(=O)N[C@H](C)C(N)=O`: in [9], the Activity was determined as 0%.

Compound `CC(=O)N[C@H](Cc1ccc2ccccc2c1)C(=O)N[C@H](Cc1ccc2ccccc2c1)C(=O)N[C@H](Cc1c[nH]c2ccccc12)C(=O)N[C@@H](CO)C(=O)N[C@@H](Cc1ccc(O)cc1)C(=O)N[C@H](CCCN=C(N)N)C(=O)N[C@@H](CC(C)C)C(=O)N[C@@H](CCCN=C(N)N)C(=O)N1CCC[C@H]1C(=O)N[C@H](C)C(N)=O` gave an Activity in test [2] of 0%.

For `CC(=O)N[C@H](Cc1ccc2ccccc2c1)C(=O)N[C@H](Cc1ccc(Cl)cc1)C(=O)N[C@H](Cc1c[nH]c2ccccc12)C(=O)N[C@@H](CO)C(=O)N[C@@H](Cc1ccc(O)cc1)C(=O)N[C@H](CCCN=C(N)N)C(=O)N[C@@H](CC(C)C)C(=O)N[C@@H](CCCN=C(N)N)C(=O)N1CCC[C@H]1C(=O)N[C@H](C)C(N)=O` (Ac-[d2Nal][dPhe(4-Cl)][dW]SY[dR]LRP[dA]-NH2), the values for the Activity in test [10] and in [11] were 77% and 100%, respectively.

With `CC(=O)N[C@H](Cc1ccc2ccccc2c1)C(=O)N[C@H](Cc1ccc(Cl)cc1)C(=O)N[C@H](Cc1c[nH]c2ccccc12)C(=O)N[C@@H](CO)C(=O)N[C@@H](Cc1ccc(O)cc1)C(=O)N[C@H](CCCN=C(N)N)C(=O)N(C)[C@@H](Cc1ccccc1)C(=O)N[C@@H](CCCN=C(N)N)C(=O)N1CCC[C@H]1C(=O)N[C@H](C)C(N)=O`, the Activity in [12] is on record as 13%; in test [11], 11%.

`CC(=O)N[C@H](Cc1ccc(Cl)cc1)C(=O)N[C@H](Cc1ccc(Cl)cc1)C(=O)N[C@H](Cc1c[nH]c2ccccc12)C(=O)N[C@@H](CO)C(=O)N[C@@H](Cc1ccc(O)cc1)C(=O)N[C@H](CCCN=C(N)N)C(=O)N[C@@H](Cc1ccccc1)C(=O)N[C@@H](CCCN=C(N)N)C(=O)N1CCC[C@H]1C(=O)N[C@H](C)C(N)=O` (Ac-[dPhe(4-Cl)][dPhe(4-Cl)][dW]SY[dR]FRP[dA]-NH2) displayed an Activity in test [13] of 20%.

On to `CC(=O)N[C@H](Cc1ccc2ccccc2c1)C(=O)N[C@H](Cc1ccc(Cl)cc1)C(=O)N[C@H](Cc1c[nH]c2ccccc12)C(=O)N[C@@H](CO)C(=O)N[C@@H](Cc1ccc(O)cc1)C(=O)N[C@H](CCCN=C(N)N)C(=O)N[C@@H](Cc1ccccc1)C(=O)N[C@@H](CCCN=C(N)N)C(=O)N1CCC[C@H]1C(=O)N[C@H](C)C(N)=O` (Ac-[d2Nal][dPhe(4-Cl)][dW]SY[dR]FRP[dA]-NH2), for which the Activity in test [14] was 64%.

On to `CC(=O)N[C@H](Cc1ccc2ccccc2c1)C(=O)N[C@H](Cc1ccc(Cl)cc1)C(=O)N[C@H](Cc1c[nH]c2ccccc12)C(=O)N[C@@H](CO)C(=O)N[C@@H](Cc1ccc(O)cc1)C(=O)N[C@H](CCCN=C(N)N)C(=O)N[C@@H](Cc1c[nH]c2ccccc12)C(=O)N[C@@H](CCCN=C(N)N)C(=O)N1CCC[C@H]1C(=O)N[C@H](C)C(N)=O`, for which the Activity in test [15] turned out to be 10%; in test [6], 85%.

On to `CC(=O)N[C@H](Cc1ccc2ccccc2c1)C(=O)N[C@H](Cc1ccc(Cl)cc1)C(=O)N[C@@H]1CSSC[C@@H](C(=O)N[C@@H](CCCN=C(N)N)C(=O)N2CCC[C@H]2C(=O)N[C@H](C)C(N)=O)NC(=O)[C@@H](CCCN=C(N)N)NC(=O)[C@H](Cc2ccc(O)cc2)NC(=O)[C@H](CO)NC1=O`, for which, in test [16], the Activity came to 0%.

Take `CC(=O)N[C@H](Cc1ccc2ccccc2c1)C(=O)N[C@H](Cc1ccc(Cl)cc1)C(=O)N[C@H](Cc1c[nH]c2ccccc12)C(=O)N[C@@H](CO)C(=O)N[C@@H](Cc1ccc(O)cc1)C(=O)N[C@H](CCCN=C(N)N)C(=O)N[C@@H](Cc1ccc2ccccc2c1)C(=O)N[C@@H](CCCN=C(N)N)C(=O)N1CCC[C@H]1C(=O)N[C@H](C)C(N)=O`: the Activity in test [15] turned out to be 0%; in [17], 100%.

For the compound `CC(=O)N[C@H](Cc1ccc2ccccc2c1)C(=O)N[C@H](Cc1ccc(Cl)cc1)C(=O)N[C@H](Cc1c[nH]c2ccccc12)C(=O)N[C@@H](CO)C(=O)N[C@@H](Cc1ccc(O)cc1)C(=O)N[C@H](CCCN=C(N)N)C(=O)N[C@@H](Cc1ccc(O)cc1)C(=O)N[C@@H](CCCN=C(N)N)C(=O)N1CCC[C@H]1C(=O)N[C@H](C)C(N)=O`, the Activity in [18] is 31%; in test [19], 100%; in test [4], 89%.

In test [20], `CC(=O)N[C@H](Cc1ccc2ccccc2c1)C(=O)N[C@@H]1CSSC[C@@H](C(=O)N[C@@H](CCCN=C(N)N)C(=O)N2CCC[C@H]2C(=O)N[C@H](C)C(N)=O)NC(=O)[C@@H](CCCN=C(N)N)NC(=O)[C@H](Cc2ccc(O)cc2)NC(=O)[C@H](CO)NC(=O)[C@@H](Cc2c[nH]c3ccccc23)NC1=O` came in with an Activity of 0%.

Turning to `CC(=O)N[C@H](Cc1ccc2ccccc2c1)C(=O)N[C@H](Cc1ccc2ccccc2c1)C(=O)N[C@H](Cc1c[nH]c2ccccc12)C(=O)N[C@@H](CO)C(=O)N[C@@H](Cc1ccc(O)cc1)C(=O)N[C@H](CCCN=C(N)N)C(=O)N[C@@H](Cc1ccc(O)cc1)C(=O)N[C@@H](CCCN=C(N)N)C(=O)N1CCC[C@H]1C(=O)N[C@H](C)C(N)=O`, the Activity in test [4] worked out at 11%.

In [20], `CC(=O)N[C@H](Cc1ccc2ccccc2c1)C(=O)N[C@H](Cc1ccc(Cl)cc1)C(=O)N[C@H](Cc1c[nH]c2ccccc12)C(=O)N[C@H]1CSSC[C@@H](C(=O)N[C@@H](CCCN=C(N)N)C(=O)N2CCC[C@H]2C(=O)N[C@H](C)C(N)=O)NC(=O)[C@@H](CCCN=C(N)N)NC(=O)[C@H](Cc2ccc(O)cc2)NC1=O` showed an Activity of 0%.

Compound `CC(=O)N[C@H](Cc1ccc2ccccc2c1)C(=O)N[C@H](Cc1ccc(Cl)cc1)C(=O)N[C@H](Cc1c[nH]c2ccccc12)C(=O)N[C@@H](CO)C(=O)N[C@H]1CSSC[C@@H](C(=O)N[C@@H](CCCN=C(N)N)C(=O)N2CCC[C@H]2C(=O)N[C@H](C)C(N)=O)NC(=O)[C@@H](CCCN=C(N)N)NC1=O` had an Activity in [20] of 0%.
